Test results published in ChEMBL document CHEMBL1914438, “Synthesis and biological activity of novel N-cycloalkyl-(cycloalkylaryl)-2-[(3-R-2-oxo-2H-[1,2,4]triazino[2,3-c]quinazoline-6-yl)thio]acetamides” (2011).
Activity calls are given as the source filed them. The calls are words filed in the database; no cut-off is given here.

Key:
[1] = tested on: Photobacterium leiognathi; test: Antibacterial activity against Photobacterium leiognathi Sh1 assessed as inhibition of bacterial luminescence at 0.025 mg/mL after 16 to 18 hrs by bioluminometry-based chronic action test; parameters: scale not given: the % may be the effect or the level left
Mycobacterium [2] = test: Antibacterial activity against Mycobacterium luteum at 1 to 5 mg/mL after 24 hrs by stiff-plate agar-diffusion method; assay type: functional, organism-based
In short: (§1)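 Agar diffusion (stiff plate) with test substances at 5 mg/mL in grooves, allowed to diffuse into nutrient agar; inoculum 10^9 c.f.u./mL; bacteria incubated 24 h at 35 °C. Read-out: inhibition zone diameter (not sensitive 11–15 mm, sensitive 16–25 mm, highly sensitive >25 mm). Vancomycin and oxacillin as standards; three repeats.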

Staphylococcus aureus [3] = test: Antibacterial activity against Staphylococcus aureus at 1 to 5 mg/mL after 24 hrs by stiff-plate agar-diffusion method; assay type: functional, organism-based
In short: as §1

[4] = tested on: Photobacterium leiognathi; test: Antibacterial activity against Photobacterium leiognathi Sh1 assessed as inhibition of bacterial luminescence at 0.1 mg/mL after 10 mins by bioluminometry-based chronic action test; assay type: functional; parameters: scale not given: the % may be the effect or the level left; conditions: in the assay text read “after 16 to 18 hrs” for “after 10 mins”
In short: (§2)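 Chronic (growth plus luminescence) test with P. leiognathi Sh1 at 10^5 cells/mL in chloride solution, compounds added in DMSO. After 10 min at 25 °C, growth medium added at 1:50 and the mix incubated 16–18 h at 30 °C. Luminescence then measured by bioluminometer as % of untreated control. Tetracycline reference.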

Escherichia coli [5] = test: Antibacterial activity against Escherichia coli at 1 to 5 mg/mL after 24 hrs by stiff-plate agar-diffusion method; assay type: functional, organism-based
In short: as §1

[6] = tested on: Photobacterium leiognathi; test: Antibacterial activity against Photobacterium leiognathi Sh1 assessed as inhibition of bacterial luminescence at 0.025 mg/mL after 10 mins by bioluminometry-based acute action test; assay type: functional; parameters: scale not given: the % may be the effect or the level left
In short: (§3)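 Marine P. leiognathi Sh1 (Azov Sea shrimp isolate) diluted in chloride solution to 10^5 cells/mL; compounds suspended in DMSO mixed with 1 mL bacterial suspension. Acute test: 10 min at 25 °C, then bioluminescence measured by bioluminometer as % of compound-free control. Tetracycline reference.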

Aspergillus niger [7] = test: Antifungal activity against Aspergillus niger at 1 to 5 mg/mL after 48 to 72 hrs by stiff-plate agar-diffusion method; assay type: functional, organism-based
In short: (§4)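 Fungal plates run by stiff-plate agar diffusion, substances applied to grooves at 5 mg/mL; 10^9 c.f.u./mL cells; incubation 48–72 h at 28–30 °C. Inhibition zone diameter scored (11–15 mm not sensitive, 16–25 mm sensitive, >25 mm highly sensitive). Nystatin standard; experiments done three times.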

[8] = tested on: Photobacterium leiognathi; test: Antibacterial activity against Photobacterium leiognathi Sh1 assessed as inhibition of bacterial luminescence at 0.1 mg/mL after 10 mins by bioluminometry-based acute action test; assay type: functional; parameters: scale not given: the % may be the effect or the level left
In short: as §3

Yamadazyma tenuis [9] = test: Antifungal activity against Candida tenuis at 1 to 5 mg/mL after 48 to 72 hrs by stiff-plate agar-diffusion method; assay type: functional, organism-based
In short: as §4

[10] = tested on: Photobacterium leiognathi; test: Antibacterial activity against Photobacterium leiognathi Sh1 assessed as inhibition of bacterial luminescence at 0.25 mg/mL after 10 mins by bioluminometry-based chronic action test; assay type: functional; parameters: scale not given: the % may be the effect or the level left; conditions: in the assay text read “after 16 to 18 hrs” for “after 10 mins”
In short: as §2

[11] = tested on: Photobacterium leiognathi; test: Antibacterial activity against Photobacterium leiognathi Sh1 assessed as inhibition of bacterial luminescence at 0.25 mg/mL after 10 mins by bioluminometry-based acute action test; assay type: functional; parameters: scale not given: the % may be the effect or the level left
In short: as §3

Mycobacterium [12] = test: Antibacterial activity against Mycobacterium luteum assessed as zone of inhibition at 0.01 mg/mL after 24 hrs by stiff-plate agar-diffusion method; assay type: functional; conditions: read-out: DIZ
In short: (§5)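 Stiff-plate agar diffusion. Inoculum 10^9 c.f.u./mL. Compounds were streaked across grooves in the agar nutrient plate and left to diffuse. Plates were incubated 24 h at 35 °C. Read-out was inhibition zone diameter: 11–15 mm not sensitive, 16–25 mm sensitive, >25 mm highly sensitive. Vancomycin and oxacillin were the standards. Three repeats.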

Yamadazyma tenuis [13] = test: Antifungal activity against Candida tenuis assessed as zone of inhibition at 0.01 mg/mL after 48 to 72 hrs by stiff-plate agar-diffusion method; assay type: functional; conditions: read-out: DIZ
In short: (§6)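 Fungi were tested by stiff-plate agar diffusion from a 10^9 c.f.u./mL inoculum. Compounds were placed in agar grooves and allowed to diffuse. Incubation was 48–72 h at 28–30 °C. Inhibition zone diameter was scored as not sensitive (11–15 mm), sensitive (16–25 mm) or highly sensitive (>25 mm). Nystatin was the standard. Experiments were done in triplicate.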

Aspergillus niger [14] = test: Antifungal activity against Aspergillus niger assessed as zone of inhibition at 0.01 mg/mL after 48 to 72 hrs by stiff-plate agar-diffusion method; assay type: functional; conditions: read-out: DIZ
In short: as §6

Staphylococcus aureus [15] = test: Antibacterial activity against Staphylococcus aureus assessed as zone of inhibition at 0.01 mg/mL after 24 hrs by stiff-plate agar-diffusion method; assay type: functional; conditions: read-out: DIZ
In short: as §5

Escherichia coli [16] = test: Antibacterial activity against Escherichia coli assessed as zone of inhibition at 0.01 mg/mL after 24 hrs by stiff-plate agar-diffusion method; assay type: functional; conditions: read-out: DIZ
In short: as §5

CCRF-CEM = test: Cytotoxicity against human CCRF-CEM cells assessed as cell growth at 10^-5 M after 48 hrs by SRB assay; assay type: functional; conditions: read-out: Activity
In short: (§7)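 NCI 60-cell-line one-dose primary screen: cells inoculated and preincubated 24–48 h, then test agent added at a single 10^-5 M concentration for a further 48 h. Endpoint is sulforhodamine B protein staining read spectrophotometrically. Reported as percent growth relative to untreated control cells.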

SF-295 = test: Cytotoxicity against human SF295 cells assessed as cell growth at 10^-5 M after 48 hrs by SRB assay; assay type: functional; conditions: SF-295, 48 h, read-out: Activity
In short: (§8)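 NCI human tumor cell line panel from nine cancer types. Each line was inoculated and preincubated 24–48 h, then exposed to a single concentration (10^-5 M) for 48 h. Growth was read by sulforhodamine B protein staining, measured spectrophotometrically. Value reported as percent growth of treated cells relative to untreated controls.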

EKVX = test: Cytotoxicity against human EKVX cells assessed as cell growth at 10^-5 M after 48 hrs by SRB assay; assay type: functional; conditions: read-out: Activity
In short: as §7

SK-MEL-5 = test: Cytotoxicity against human SK-MEL-5 cells assessed as cell growth at 10^-5 M after 48 hrs by SRB assay; assay type: functional; conditions: SK-MEL-5, 48 h, read-out: Activity
In short: as §8

MOLT-4 = test: Cytotoxicity against human MOLT4 cells assessed as cell growth at 10^-5 M after 48 hrs by SRB assay; assay type: functional; conditions: MOLT-4, 48 h, read-out: Activity
In short: as §8

UACC-257 = test: Cytotoxicity against human UACC257 cells assessed as cell growth at 10^-5 M after 48 hrs by SRB assay; assay type: functional; conditions: UACC-257, 48 h, read-out: Activity
In short: as §8

SR = test: Cytotoxicity against human SR cells assessed as cell growth at 10^-5 M after 48 hrs by SRB assay; assay type: functional; conditions: read-out: Activity
In short: as §8

CAKI-1 = test: Cytotoxicity against human Caki1 cells assessed as cell growth at 10^-5 M after 48 hrs by SRB assay; assay type: functional; conditions: CAKI-1, 48 h, read-out: Activity
In short: as §7

SNB-75 = test: Cytotoxicity against human SNB75 cells assessed as cell growth at 10^-5 M after 48 hrs by SRB assay; assay type: functional; conditions: SNB-75, 48 h, read-out: Activity
In short: as §8

A549 = test: Cytotoxicity against human A549 cells assessed as cell growth at 10^-5 M after 48 hrs by SRB assay; assay type: functional; conditions: A549, 48 h, read-out: Activity
In short: as §7

[17] = tested on: Photobacterium leiognathi; test: Antibacterial activity against Photobacterium leiognathi Sh1 assessed as inhibition of bacterial luminescence at 0.025 mg/mL after 10 mins by bioluminometry-based chronic action test; assay type: functional; parameters: scale not given: the % may be the effect or the level left; conditions: in the assay text read “after 16 to 18 hrs” for “after 10 mins”
In short: as §2

[18] = tested on: Photobacterium leiognathi; test: Antibacterial activity against Photobacterium leiognathi Sh1 at 0.1 to 0.25 ug/mL; assay type: functional, organism-based
UO-31 = test: Cytotoxicity against human UO31 cells assessed as cell growth at 10^-5 M after 48 hrs by SRB assay; assay type: functional; conditions: UO-31, 48 h, read-out: Activity
In short: as §8

SK-OV-3 = test: Cytotoxicity against human SKOV3 cells assessed as cell growth at 10^-5 M after 48 hrs by SRB assay; assay type: functional; conditions: SK-OV-3, 48 h, read-out: Activity
In short: as §8

K562 = test: Cytotoxicity against human K562 cells assessed as cell growth at 10^-5 M after 48 hrs by SRB assay; assay type: functional; conditions: K562, 48 h, read-out: Activity
In short: as §7

PC-3 = test: Cytotoxicity against human PC3 cells assessed as cell growth at 10^-5 M after 48 hrs by SRB assay; assay type: functional; conditions: PC-3, 48 h, read-out: Activity
In short: as §8

## CCC1C2CCC(C2)C1NC(=O)CSc1nc2ccccc2c2nc(=O)c(-c3ccc(C)cc3)nn12 (configuration not stated)
[1]
  Activity: 100%
Mycobacterium [2]
  Activity: inactive
Staphylococcus aureus [3]
  Activity: inactive
[4]
  Activity: 120%
Escherichia coli [5]
  Activity: inactive
[6]
  Activity: 110%
Aspergillus niger [7]
  Activity: inactive
[8]
  Activity: 96%
Yamadazyma tenuis [9]
  Activity: inactive
[10]
  Activity: 44%
[11]
  Activity: 120%

## Cc1onc(-c2ccccc2)c1C(=O)N[C@@H]1C(=O)N2[C@@H]1SC(C)(C)[C@@H]2C(=O)O [OXACILLIN]
Mycobacterium [12]
  zone of inhibition at 10 µg/mL: 0 mm
Yamadazyma tenuis [13]
  zone of inhibition at 10 µg/mL: 0 mm
Aspergillus niger [14]
  zone of inhibition at 10 µg/mL: 0 mm
Staphylococcus aureus [15]
  zone of inhibition at 10 µg/mL: 21 mm
Escherichia coli [16]
  zone of inhibition at 10 µg/mL: 0 mm

## Cc1ccc(-c2nn3c(SCC(=O)O)nc4ccccc4c3nc2=O)cc1
Mycobacterium [2]
  Activity: inactive
CCRF-CEM
  growth at 10 µM: 95.6%
Staphylococcus aureus [3]
  Activity: inactive
[4]
  Activity: 255.3%
Escherichia coli [5]
  Activity: inactive
[6]
  Activity: 91.7%
SF-295
  growth at 10 µM: 84.3%
EKVX
  growth at 10 µM: 95%
SK-MEL-5
  growth at 10 µM: 96%
MOLT-4
  growth at 10 µM: 84.9%
Aspergillus niger [7]
  Activity: inactive
UACC-257
  growth at 10 µM: 95.1%
SR
  growth at 10 µM: 68%
[8]
  Activity: 20%
CAKI-1
  growth at 10 µM: 82.8%
Yamadazyma tenuis [9]
  Activity: inactive
SNB-75
  growth at 10 µM: 74.2%
A549
  growth at 10 µM: 96.5%
[17]
  Activity: 93.3%
[10]
  Activity: 0%
[18]
  Activity: inactive
UO-31
  growth at 10 µM: 85.3%
SK-OV-3
  growth at 10 µM: 89.9%
[11]
  Activity: 0%
K562
  growth at 10 µM: 94.5%
PC-3
  growth at 10 µM: 86.5%
